The results in this text go back to ChEMBL document CHEMBL1124241, “Arylformamidines with antinociceptive properties” (1988).

The structures appear in SMILES notation.

As a reminder, the ED50 is the midpoint of the dose-response relation.

Common to all, as to type: functional
The species entered for assay [1] is Mus musculus. The assay is described as follows: Analgesic activity was determined in mouse writhing test. Summed up: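 Mice received test compound sc; 30 min later 0.2 mL of 0.08 N HCl was given ip. Animals were watched for 15 min for absence of abdominal stretching (writhing). Activity was expressed as ED50 in mg/kg.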
Background: In writhing tests, fewer writhes than in controls are read as antinociception.

For assay [2], the system named is Mus musculus. The assay is described as follows: Analgesic activity was determined in mouse tail flick writhing test by intraperitoneal administration of 0.2 mL of 0.08 N HCl 30 min after the subcutaneous injection of the compound.
The test system of assay [3] is Mus musculus. The assay is described as follows: Analgesic activity was determined in mouse pinch writhing test by intraperitoneal administration of 0.2 mL of 0.08 N HCl 30 min after the subcutaneous injection of the compound.
In assay [4] the test system is Rattus norvegicus. Briefly: Hypotensive activity in the rat as change in blood pressure (mmHg) at 24 hr after of 50 mg/kg oral dose of the compound; Bradycardia. The essentials: (§1)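 Conscious restrained female Sprague-Dawley rats fitted with chronic indwelling aortic cannulas exteriorized at the nape. Towel restraint kept sympathetic tone high. Blood pressure was recorded directly by transducer and polygraph at 4 and 24 h after oral dosing in carboxymethylcellulose vehicle at 10 mL/kg. A change of ±5 mmHg was taken as not significant.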

Assay [5] relates to Rattus norvegicus. Briefly: Hypotensive activity in the rat as change in blood pressure (mmHg) at 4 hr after a 50 mg/kg oral dose of the compound. Summed up:
as §1

In assay [6] the test system is Rattus norvegicus. The assay is described as follows: Hypotensive activity in the rat as change in blood pressure (mmHg) at 24 hr after of 50 mg/kg oral dose of the compound. The essentials: as §1
The test system of assay [7] is Mus musculus. The assay is described as follows: Analgesic activity was determined in mouse writhing test by intraperitoneal administration of 0.2 mL of 0.08 N HCl 30 min after the subcutaneous injection of the compound(expt.2). The following applies: 0.5 h.

In turn, `C/N=C\Nc1c(C)cc(C)cc1C` gave an ED50 in the assay listed under Mus musculus [1] (Mus musculus) of 0.11 mg/kg.
Compound `C/N=C\Nc1cccc(Cl)c1Cl` displayed an ED50 in the assay listed under Mus musculus [1] (Mus musculus) of 0.8 mg/kg.
`Cc1cc(C(O)c2ccc(Cl)cc2)cc(C)c1/N=C/N(C)C` (centres undefined) yielded an ED50 in the assay listed under Mus musculus [1] (Mus musculus) greater than 50 mg/kg.
`CC(=O)OC(C)c1cc(C)c(/N=C/N(C)C)c(C)c1` (centres undefined) came in with a median effective dose (ED50) in the assay listed under Mus musculus [1] (Mus musculus) greater than 30 mg/kg.
On to `C/N=C\Nc1ccccc1Cl`, for which, in the assay filed under Mus musculus [1] (Mus musculus), the median effective dose (ED50) was determined as 35 mg/kg.
In the assay filed under Mus musculus [1] (Mus musculus), `Cc1cc(C(C)O)cc(C)c1/N=C/N(C)C` (centres undefined) came in with a median effective dose (ED50) of 40 mg/kg.
Take `CCOC(=O)C(C)c1cc(C)c(/N=C/N(C)C)c(C)c1` (centres undefined): the 50% effective dose (ED50) with Mus musculus [2] was 18 mg/kg; in the assay listed under Mus musculus [1], 8 mg/kg; in the assay listed under Mus musculus [1] (Mus musculus), greater than 50 mg/kg; in the assay on Mus musculus [3], 22 mg/kg.
As for `Cc1cc(C(O)c2ccc(Cl)c(Cl)c2)cc(C)c1/N=C/N(C)C` (centres undefined), the ED50 in the assay filed under Mus musculus [1] (Mus musculus) is greater than 50 mg/kg.
For `C/N=C\Nc1c(Cl)cccc1Cl.Cl`, the figures for the BP in the assay with Rattus norvegicus [4] and in the assay with Rattus norvegicus [5] were -13 mmHg and -21 mmHg, respectively. This compound had a 50% effective dose (ED50) in the assay filed under Mus musculus [1] (Mus musculus) of 4.4 mg/kg.
`C/N=C\Nc1ccc(Cl)cc1Cl` showed an ED50 in the assay listed under Mus musculus [1] (Mus musculus) greater than 50 mg/kg.
Turning to `Cc1ccc(/N=C/N(C)C)c(C)c1.Cl`, the 50% effect level in the assay filed under Mus musculus [1] (Mus musculus) (ED50) was put at a dose of 0.1 mg/kg.
Still for that read-out and setting: next, `CCOC(=O)C(C)(O)c1cc(C)c(/N=C/N(C)C)c(C)c1` (centres undefined): greater than 50 mg/kg; `CCOC(=O)C(C)(OC(C)=O)c1cc(C)c(/N=C/N(C)C)c(C)c1` (centres undefined): greater than 50 mg/kg.
Take `C/N=C\Nc1cc(Cl)ccc1Cl.Cl`: the BP in the assay on Rattus norvegicus [5] is 3 mmHg; in the assay with Rattus norvegicus [6] it was 5 mmHg. In addition, the median effective dose (ED50) in the assay listed under Mus musculus [1] (Mus musculus) was greater than 50 mg/kg.
Regarding `Cc1cccnc1/N=C/N(C)C.Cl`, the BP in the assay on Rattus norvegicus [5] is reported as 8 mmHg; with Rattus norvegicus [6] it was 9 mmHg. In the assay filed under Mus musculus [1] (Mus musculus), this compound gave an ED50 greater than 50 mg/kg.
On to `C/N=C\Nc1ccc(C)cc1C.Cl`, for which the BP in the assay on Rattus norvegicus [4] is reported as -19 mmHg; in the assay on Rattus norvegicus [5], -10 mmHg. In the assay listed under Mus musculus [1] (Mus musculus), this compound displayed a median effective dose (ED50) of 0.02 mg/kg.
As to `CN(C)/C=N/c1cc(Cl)ccc1Cl.Cl`, the BP in the assay with Rattus norvegicus [5] is on record as -5 mmHg; in the assay on Rattus norvegicus [6], -4 mmHg. Besides, in the assay filed under Mus musculus [1] (Mus musculus), the ED50 is greater than 50 mg/kg.
`Cc1cccc(C)c1/N=C/N(C)C.Cl`: the results for the BP in the assay with Rattus norvegicus [5] and with Rattus norvegicus [6] were -15 mmHg and -21 mmHg, respectively. The same compound returned a 50% effective dose (ED50) in the assay listed under Mus musculus [1] (Mus musculus) of 0.1 mg/kg.
With `CCOC(=O)c1cc(C)c(/N=C/N(C)C)c(C)c1.Cl`, in the assay listed under Mus musculus [1] (Mus musculus), the median effective dose (ED50) is greater than 50 mg/kg.
Turning to `CN(C)/C=N/c1c(Cl)cccc1Cl.Cl`, the BP with Rattus norvegicus [4] was -4 mmHg; with Rattus norvegicus [5] it was -24 mmHg. In the assay listed under Mus musculus [1] (Mus musculus), the 50% effect level (ED50) was put at a dose of 3 mg/kg.
For the compound `C/N=C\Nc1ccc(Cl)c(Cl)c1.Cl`, the BP is given as 0 mmHg with Rattus norvegicus [5] and -3 mmHg with Rattus norvegicus [6]. Also, in the assay listed under Mus musculus [1] (Mus musculus), the 50% effective dose (ED50) was greater than 50 mg/kg.
Turning to `Cc1cc(C)c(/N=C/N(C)C)c(C)c1.Cl`, the results for the BP in the assay with Rattus norvegicus [5] and in the assay with Rattus norvegicus [6] were -10 mmHg and 2 mmHg, respectively. Besides, the median effective dose (ED50) in the assay on Mus musculus [7] is 0.37 mg/kg; in the assay listed under Mus musculus [1] (Mus musculus) it was 0.4 mg/kg.
`CN(C)/C=N/c1ccc(Cl)c(Cl)c1.Cl`: the BP in the assay with Rattus norvegicus [5] worked out at 0 mmHg; with Rattus norvegicus [6], 2 mmHg. This compound also showed a 50% effective dose (ED50) in the assay filed under Mus musculus [1] (Mus musculus) greater than 50 mg/kg.
On to `Clc1cccc(Cl)c1NC1=NCCN1` [CLONIDINE], for which the BP in the assay with Rattus norvegicus [5] is -29 mmHg. In the assay filed under Mus musculus [1] (Mus musculus), this compound yielded an ED50 of 0.02 mg/kg.
